Measurements published in ChEMBL document CHEMBL1140341, “Synthesis and radioligand binding studies of C-5- and C-8-substituted 1-(3,4-dimethoxybenzyl)-2,2-dimethyl-1,2,3,4-tetrahydroisoquinoliniums as SK channel blockers related to N-methyl-laudanosine and N-methyl-noscapine” (J Med Chem, 2005).

Legend:
[1] = molecular target: Small conductance calcium-activated potassium channel (Rattus norvegicus) (UniProt P70604+P70606+P70605); assay: Displacement of [125I]apamin from calcium-activated potassium (SK) channels of rat cortex at 10 uM
Summary of the method: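 Rat cortical synaptosomes (0.2 mg protein/mL) in 10 mM Tris-HCl pH 7.5 with 5.4 mM KCl and 0.1% BSA. Incubated 1 h at 0 °C with about 10 pM 125I-apamin and 10 μM drug. Filtered on polyethylenimine-coated GF/C filters, washed twice, counted by scintillation. Nonspecific binding defined with 0.1 μM unlabeled apamin; filter binding without synaptosomes subtracted.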

[2] = molecular target: Small conductance calcium-activated potassium channel (Rattus norvegicus, UniProt P70604+P70606+P70605); assay: Inhibition of [125I]apamin binding to calcium-activated potassium (SK) channel of rat cortex
Summary of the method: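 Cortical synaptosomes (0.2 mg protein/mL), Tris-HCl 10 mM pH 7.5 buffer with 5.4 mM KCl and 0.1% BSA. 1 h at 0 °C with ±10 pM 125I-apamin and nine drug concentrations (10-4–10-7 M); run for drugs displacing at least 20% at 10 μM. Polyethylenimine-coated GF/C filtration, scintillation counting. Nonspecific binding with 0.1 μM apamin; curve-fitted.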

Displacement [1] | IC50 [2] | Ki [2] | Compound
10% | – | – | COc1ccc(CC2c3c(C)cccc3CCN2C)cc1OC (stereo not given)
10% | – | – | COc1ccc(CC2c3c(cccc3C(C)C)CCN2C)cc1OC (stereo not given)
5% | – | – | COc1ccc(CC2c3c(Cl)cccc3CCN2C)cc1OC (stereo not given)
57% | 8.7 µM | 1.6 µM | COc1ccc(C[C@H]2c3cc(OC)c(OC)cc3CC[N+]2(C)C)cc1OC.[I-] [LAUDANOSINE METHIODIDE]
1% | – | – | COc1ccc(CC2c3cccc(Br)c3CCN2C)cc1OC (stereo not given)
55% | 8.6 µM | 1.6 µM | COc1ccc(CC2c3c(cccc3C(C)C)CC[N+]2(C)C)cc1OC.[I-] (stereo not given)
1% | – | – | COc1ccc(CC2c3c(cccc3OC)CCN2C)cc1OC (stereo not given)
27% | 14.1 µM | 3.6 µM | COc1ccc2c(c1OC)C(=O)OC2C1c2c(cc3c(c2OC)OCO3)CC[N+]1(C)C.[I-] (stereo not given)
15% | – | – | COc1ccc(CC2c3sccc3CC[N+]2(C)C)cc1OC (stereo not given)
2% | – | – | COc1ccc(CC2c3sccc3CCN2C)cc1OC (stereo not given)
8% | – | – | COc1ccc(CC2c3cccc(Cl)c3CCN2C)cc1OC (stereo not given)
44% | 13.6 µM | 2.6 µM | CCc1cccc2c1C(Cc1ccc(OC)c(OC)c1)[N+](C)(C)CC2.[I-] (stereo not given)
27% | 39.6 µM | 7.6 µM | COc1ccc(CC2c3cccc(Cl)c3CC[N+]2(C)C)cc1OC (stereo not given)
1% | – | – | COc1ccc(CC2c3sc(C)cc3CCN2C)cc1OC (stereo not given)
18% | – | – | COc1ccc(CC2c3sc(C)cc3CC[N+]2(C)C)cc1OC (stereo not given)
24% | 28.4 µM | 5.5 µM | COc1ccc(CC2c3c(C)cccc3CC[N+]2(C)C)cc1OC.[I-] (stereo not given)
29% | 25.4 µM | 4.9 µM | COc1ccc(CC2c3cccc(Br)c3CC[N+]2(C)C)cc1OC (stereo not given)
26% | 35.2 µM | 6.8 µM | COc1ccc(CC2c3c(Br)cccc3CC[N+]2(C)C)cc1OC.[I-] (stereo not given)
9% | – | – | COc1ccc(CC2c3c(cccc3OC)CC[N+]2(C)C)cc1OC (stereo not given)
2% | – | – | CCc1cccc2c1C(Cc1ccc(OC)c(OC)c1)N(C)CC2 (stereo not given)
10% | – | – | COc1ccc(CC2c3c(Br)cccc3CCN2C)cc1OC (stereo not given)
23% | 50 µM | 9.3 µM | COc1ccc(CC2c3c(Cl)cccc3CC[N+]2(C)C)cc1OC.[I-] (stereo not given)
